# Rows were chosen to be rich in hits. Some 4.9% of all compounds tested hit in one or more screens of this group.
# STAT1 act: STAT1 signaling activators, primary screen, cell-based, HTS, luciferase reporter. NIH 3T3 STAT1-luciferase reporter, IFN-gamma, luminescence; 100% = IFN-gamma alone, no compound. activation (% of control), % at 5.5 µM. 200,000 tested, 2.6% active;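 active = activation above the screen-wide mean activation plus 3 SD, cut at about 130% in these data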;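 also: raw ratio to IFN-gamma control signal so 100% means no change and 0% no light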
# STAT1 blocker: STAT1 signaling inhibitors, primary screen, cell-based, HTS, luciferase reporter; NIH 3T3 STAT1-luciferase reporter, IFN-gamma, luminescence; AID 920, 2007; 200,000 tested, 0.35% active; inhibition, % at 5.5 µM;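 active = inhibition above a set limit, the mean inhibition across all tested compounds plus 3 SD, cut at about 34% in these data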;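 also: 0% = IFN-gamma with DMSO and 100% = IFN-gamma with 300 µM nifuroxazide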
# NF-kB expr up: activators of NF-kB expression in neurons, primary screen, cell-based, HTS. human neuronal cells, NF-kB reporter expression; stronger effect = higher value. 190,000 tested, 1.6% active. fold change at 12.5 µM; in the data active = fold change above about 3.3
# STAT3 inh: IL-6 driven STAT3 reporter inhibitors, primary screen, U3A cells, luciferase, luminescence, MLSCN library. inhibition, % at 5.5 µM. 190,000 tested, 0.89% active. IL-6 STAT3-luciferase reporter; host cell line lacks STAT1. AID 862, 2007;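 active = inhibition above the mean inhibition across all screened compounds plus 3 SD, cut at about 44% in these data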;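 also: 0% = DMSO only wells and 100% = 100 µM nifuroxazide control wells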
# STAT3 activator: IL-6 driven STAT3 reporter potentiators, primary screen, U3A cells, luciferase, luminescence, MLSCN library. IL-6 STAT3-luciferase reporter; 100% = signal with IL-6 EC80 alone. activation (% of control), % at 5.6 µM. 190,000 tested, 0.91% active. AID 871, 2007;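 active = activation above the screen-wide mean of compound activation plus 3 SD, cut at about 130% in these data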;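 also: 0% = background luminescence of wells with medium and substrate only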
#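 Assay system – human STAT1-deficient U3A cells with stable STAT3-luciferase reporter · Also added – IL-6 (33 ng/mL) · Schedule – compound 1 h, then IL-6 6 h at 37 °C · Technique – reporter luminescence signal · Evaluation – % activation versus median of IL-6-stimulated wells · Benchmarks – IL-6-only wells as 100% reference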
# APP 5'UTR act: activators of APP 5'UTR luciferase reporter, primary screen, SH-SY5Y cells. SH-SY5Y APP 5'UTR luciferase reporter, luminescence; zero percent = DMSO vehicle wells. activation, % at 2 µM. AID 1276, 2008. 190,000 tested, 1% active;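 active = activation above a set limit, based on mean plus 3 SD of controls, cut at about 140% in these data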
# Starred values were filed as active, the others as inactive; . = no result given.
SMILES,STAT1 act,STAT1 blocker,NF-kB expr up,STAT3 inh,STAT3 activator,APP 5'UTR act
Cc1nnc(SCc2cc(=O)[nH]c(Nc3nc(C)c4ccccc4n3)n2)s1,105,-5,.,3,97,-5
CC(C)CC(=O)OC1C(N2CCOCC2)c2c(ccc(/C=C/C(=O)N3CCOCC3)c2O)OC1(C)C (stereo not given),102,-3,0.41,-18,113,5
O=c1c(Br)c(N2CCCC2)cnn1-c1ccccc1,143*,-48,2.7,-5,102,93
CN(NS(=O)(=O)c1ccc(Cl)cc1)c1nc(C(F)(F)F)nc2ccccc12,84,16,0.63,13,92,11
Cc1cc(C(=O)CSc2nc3ccccc3c(=O)n2C)c(C)n1CC1CCCO1 (stereo not given),64,38*,0.58,82*,32,-17
COc1cccc(NC(=O)COC(=O)CCS(=O)(=O)c2ccc(C)cc2)c1,96,5,1.3,5,96,-5
O=C(Nc1cc(C(F)(F)F)ccc1N1CCOCC1)c1ccc2ccccc2n1,101,-1,1.1,-37,134*,30
O=C(NC(=S)N1CCCc2ccccc21)c1ccc(Cl)cc1,111,-13,1,-50,142*,48
Cc1nc2ccc(NC(=O)c3ccc(Cl)s3)cc2s1,146*,-51,2.2,7,102,111
COCCN(CCOC)C(=O)c1cc2c(=O)n3ccccc3nc2s1,108,-8,1.1,-11,114,31
N/C(=N\OC(=O)c1cccc(Br)c1)c1ccc(Br)cc1,98,2,0.98,-18,124,-5
CCC(=O)c1ccc(OCc2ccccc2)c(OC)c1,129*,-33,2,-10,108,71
COc1cc(OC)c(NC(=S)NCc2ccc(F)cc2)cc1Cl,97,3,1.2,12,97,5
O=C(Nc1ccccc1)c1cc(S(=O)(=O)N2CCSCC2)ccc1Cl,102,-2,0.85,5,94,-4
CCOc1ccc(NC(=O)c2nsc(Cl)c2Cl)cc1,150*,-56,6.4*,9,96,234*
O=C(COC(=O)c1cc(Br)ccc1Cl)NC1CCCC1,100,0,1.2,-4,103,-12
Cc1ccnc(NC(=O)c2sc3cc(Cl)ccc3c2Cl)c1,111,-12,3.6*,5,100,171*
CNc1cc([N+](=O)[O-])ccc1N/C=C/C(=O)c1ccc2c(c1)OCO2,135*,-39,1,-38,135*,9
Clc1ccc(-c2nnc(SCc3nc4ccccc4[nH]3)o2)c(Cl)c1,96,4,1.1,3,100,55
Cn1c(CSCc2ccc(Cl)c(Cl)c2)n[nH]c1=S,95,6,0.99,3,100,4
CC(C)(C)C1CCC(=NOC(=O)c2ccc(F)cc2)CC1 (stereo not given),95,5,1.1,4,100,-4
CCOC(=O)c1c(NC(=O)CSc2nnc(-c3c[nH]c4ccccc34)n2CCOC)sc2c1CCCCC2,96,4,0.56,-11,109,-11
Cc1nn2c(-c3cccc(NC(=O)c4ccco4)c3)nnc2c2ccccc12,102,-4,0.3,24,81,-14
Cc1ccc(NC(=S)N(Cc2cccs2)Cc2cc3cccc(C)c3[nH]c2=O)cc1,106,-7,0.95,-1,102,8
O=C1NN=COc2ccccc21,97,3,1,-28,133*,5
CSCCC(NS(=O)(=O)/C=C/c1ccccc1)C(=O)O (stereo not given),104,-5,1.3,3,105,21

# Compound activity deposited in PubChem BioAssay by several laboratories.
